Values after ≈ are worked out from the molar mass of the structure shown.
Tests used:
Homo sapiens = species on record: Homo sapiens; assay: Inhibition of human methionine aminopeptidase 1B at 100 uM using Met-AMC as substrate relative to control
Summary of the method: (§1)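 Purified MetAP at 4 µM in 50 mM HEPES with 150 mM KCl and CoCl2 at 3 molar equivalents of enzyme. pH 7.5 for SpMetAP1a and EfMetAP1a, pH 8.0 for HsMetAP1b. Substrate L-Met-AMC at 50, 100 and 150 µM. Compounds (10 mM DMSO stocks) tested over 1 to 120 µM for % inhibition; Ki by Dixon method.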

Enterococcus faecalis [1] = assay: Inhibition of Enterococcus faecalis methionine aminopeptidase 1A at 100 uM using Met-AMC as substrate relative to control; summary of the method: as §1
[2] = tested on: Mycobacterium tuberculosis; assay: Inhibition of Mycobacterium tuberculosis methionine aminopeptidase 1C at 100 uM using Met-AMC as substrate relative to control
Summary of the method: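 Purified MtMetAP1c (4 µM) in 50 mM Hepes pH 7.5 with 150 mM KCl and CoCl2 at three molar equivalents of enzyme. Substrate was L-Met-AMC at 50, 100 or 150 µM. Compounds came from 10 mM DMSO stocks. Percent inhibition was taken against the uninhibited control.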

Streptococcus pneumoniae [3] = assay: Inhibition of Streptococcus pneumoniae methionine aminopeptidase 1A at 100 uM using Met-AMC as substrate relative to control; summary of the method: as §1
[4] = Inhibition of human methionine aminopeptidase 1B using Met-AMC as substrate by Dixon method; summary of the method: as §1
[5] = Inhibition of Mycobacterium tuberculosis methionine aminopeptidase 1C using Met-AMC as substrate by Dixon method
Pseudomonas aeruginosa = assay: Antibacterial activity against Pseudomonas aeruginosa MTCC 2453 after 24 hrs by broth dilution assay; format: functional; conditions: MTCC 2453, 24 h
Summary of the method: (§2)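 Broth dilution per NCCLS in nutrient broth, serial dilutions 1000 to 7.8 µg/mL, DMSO below 4% final. Inoculum approx. 2.5×10⁶ cells/mL, 37 °C with shaking at 150 rpm for 24 h. MIC taken as the lowest concentration with no visible growth. Ciprofloxacin served as positive control.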

Salmonella typhimurium = assay: Antibacterial activity against Salmonella typhimurium MTCC 3224 after 24 hrs by broth dilution assay; format: functional, Salmonella enterica subsp. enterica serovar Typhimurium; conditions: Salmonella enterica, MTCC 3224, 24 h; summary of the method: as §2
Streptococcus pneumoniae [6] = assay: Antibacterial activity against Streptococcus pneumoniae MTCC 655 after 24 hrs by broth dilution assay; format: functional; conditions: MTCC 655, 24 h; summary of the method: as §2
Enterococcus faecalis [7] = assay: Antibacterial activity against Enterococcus faecalis MTCC 439 after 24 hrs by broth dilution assay; format: functional; conditions: MTCC 439, 24 h; summary of the method: as §2
Klebsiella pneumoniae = assay: Antibacterial activity against Klebsiella pneumoniae ATCC 700603 after 24 hrs by broth dilution assay; format: functional; conditions: Klebsiella pneumoniae, 700603, 24 h; summary of the method: as §2
Escherichia coli [8] = assay: Antibacterial activity against Escherichia coli ATCC 25922 after 24 hrs by broth dilution assay; format: functional; conditions: ATCC 25922, 24 h; summary of the method: as §2
[9] = Inhibition of Enterococcus faecalis methionine aminopeptidase 1A using Met-AMC as substrate by Dixon method; summary of the method: as §1
[10] = Inhibition of Streptococcus pneumoniae methionine aminopeptidase 1A using Met-AMC as substrate by Dixon method; summary of the method: as §1
Escherichia coli [11] = assay: Antibacterial activity against Escherichia coli MRA11 after overnight incubation; format: functional
Summary of the method: (§3)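 Multidrug-resistant E. coli isolates in Luria broth, test range 8 to 1024 µg/mL (ciprofloxacin 0.49 to 63.3 µg/mL). Inoculum 10 µL of a 1000-fold diluted 0.1 OD600 culture, incubated overnight at 37 °C. OD read at 600 nm. % inhibition = (a−b)/a×100, with media and compound-colour blanks subtracted.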

Escherichia coli [12] = assay: Antibacterial activity against Escherichia coli MRC17 after overnight incubation; format: functional; summary of the method: as §3
Escherichia coli [13] = assay: Antibacterial activity against Escherichia coli MRC24 after overnight incubation; format: functional; summary of the method: as §3
Escherichia coli [14] = assay: Antibacterial activity against Escherichia coli MRAE26 after overnight incubation; format: functional; summary of the method: as §3
Escherichia coli [15] = assay: Antibacterial activity against Escherichia coli MRAE32 after overnight incubation; format: functional; summary of the method: as §3
Escherichia coli [16] = assay: Antibacterial activity against Escherichia coli MRAE33 after overnight incubation; format: functional; summary of the method: as §3
Escherichia coli [17] = assay: Antibacterial activity against Escherichia coli MRAE44 after overnight incubation; format: functional; summary of the method: as §3
Escherichia coli [18] = assay: Antibacterial activity against Escherichia coli MROB11 after overnight incubation; format: functional; summary of the method: as §3

Row | SMILES | inhibition (Homo sapiens) [%] | inhibition (Enterococcus faecalis [1]) [%] | inhibition [2] [%] | inhibition (Streptococcus pneumoniae [3]) [%] | Ki [4] [µM] | Ki [5] [µM] | MIC (Pseudomonas aeruginosa) [µg/mL] | MIC (Salmonella typhimurium) [µg/mL] | MIC (Streptococcus pneumoniae [6]) [µg/mL] | MIC (Enterococcus faecalis [7]) [µg/mL] | MIC (Klebsiella pneumoniae) [µg/mL] | MIC (Escherichia coli [8]) [µg/mL] | Ki [10] [µM] | further results
1 | CCOC(=O)c1cc(-c2ccc(Cl)cc2)no1 | 66.3 | 19.4 | 47.4 | 40.3 | 160 | 152 | 500 (≈ 1990 µM) | > 1000 | 1000 (≈ 3970 µM) | 500 (≈ 1990 µM) | 1000 (≈ 3970 µM) | 500 (≈ 1990 µM) | – | –
2 | Cc1ccccc1C(=O)/C=C(\O)C(=O)O | 52.3 | 54.7 | 65.7 | 62.8 | 73.8 | 37.5 | 1000 (≈ 4850 µM) | 1000 (≈ 4850 µM) | 500 (≈ 2420 µM) | 500 (≈ 2420 µM) | 1000 (≈ 4850 µM) | 250 (≈ 1210 µM) | 87.5 | Ki [9]: 62.6 µM
3 | CCOC(=O)/C(O)=C/C(=O)c1ccccc1C | 61.4 | 43.5 | 55.8 | 50.3 | 74.3 | 36.7 | 1000 (≈ 4270 µM) | 1000 (≈ 4270 µM) | 250 (≈ 1070 µM) | 250 (≈ 1070 µM) | 1000 (≈ 4270 µM) | 250 (≈ 1070 µM) | 98.5 | –
4 | CCOC(=O)/C(O)=C/C(=O)c1ccc(Cl)cc1 | 61 | 27.3 | 70.5 | 55.3 | 56.1 | 39.5 | 500 (≈ 1960 µM) | 500 (≈ 1960 µM) | 500 (≈ 1960 µM) | 250 (≈ 982 µM) | > 1000 | 500 (≈ 1960 µM) | 62.6 | –
5 | COC(=O)[C@@H](C)NC(=O)c1cc(-c2oc3ccc(Br)cc3c2C)no1 | 45.1 | 18.8 | – | 36.5 | – | – | – | – | – | – | – | – | – | –
6 | O=C(O)c1cn(C2CC2)c2cc(N3CCNCC3)c(F)cc2c1=O [CIPROFLOXACIN] | – | – | – | – | – | – | – | 0.0156 (≈ 0.0471 µM) | 0.312 (≈ 0.942 µM) | 0.0625 (≈ 0.189 µM) | 0.25 (≈ 0.754 µM) | – | – | ICmax (Escherichia coli [11]): 63.3 µg/mL; MIC (Escherichia coli [11]; Escherichia coli, MRA11): 128 µg/mL (≈ 386 µM); ICmax (Escherichia coli [12]): 63.3 µg/mL; MIC (Escherichia coli [12]; Escherichia coli, MRC17): 128 µg/mL (≈ 386 µM); ICmax (Escherichia coli [13]): 1.975 µg/mL; ICmax (Escherichia coli [14]): 1.975 µg/mL; ICmax (Escherichia coli [15]): 63.3 µg/mL; ICmax (Escherichia coli [16]): 7.9 µg/mL; ICmax (Escherichia coli [17]): 63.3 µg/mL; ICmax (Escherichia coli [18]): 1.975 µg/mL
7 | CCOC(=O)c1cc(-c2ccccc2C)no1 | 48.9 | 27.6 | 47.1 | 41.4 | 123 | – | – | – | – | – | – | – | – | –
8 | Cc1c(-c2cc(C(=O)N[C@H](C)C(=O)O)on2)oc2ccc(Br)cc12 | 93.4 | 34.6 | 33.2 | 42.8 | 3.11 | – | 1000 (≈ 2540 µM) | 500 (≈ 1270 µM) | 250 (≈ 636 µM) | 125 (≈ 318 µM) | > 1000 | 500 (≈ 1270 µM) | – | –
9 | Cc1ccccc1C(=O)/C=C(\O)C(=O)N[C@H](C)C(=O)O | 59.2 | 63.2 | 47.7 | 58 | 54 | – | 1000 (≈ 3610 µM) | 1000 (≈ 3610 µM) | 500 (≈ 1800 µM) | 500 (≈ 1800 µM) | 1000 (≈ 3610 µM) | 1000 (≈ 3610 µM) | 59.9 | Ki [9]: 64 µM
10 | Cc1c(-c2cc(C(=O)O)on2)oc2ccc(Br)cc12 | 47.3 | 40.3 | 39.1 | 43.2 | – | – | – | – | – | – | – | – | – | –
11 | COC(=O)[C@@H](C)NC(=O)c1cc(-c2ccccc2C)no1 | 51.1 | 24.9 | 45.9 | 37 | 137 | – | – | – | – | – | – | – | – | –
12 | CCOC(=O)/C(O)=C/C(=O)c1oc2ccc(Br)cc2c1C | 86 | 93.3 | 91.6 | 73 | 19.8 | 18.2 | 1000 (≈ 2830 µM) | 1000 (≈ 2830 µM) | 250 (≈ 708 µM) | 250 (≈ 708 µM) | 500 (≈ 1420 µM) | 250 (≈ 708 µM) | 68.2 | Ki [9]: 10.8 µM
13 | Cc1ccccc1-c1cc(C(=O)O)on1 | 49 | 32 | 43.7 | 42.4 | 104 | – | – | – | – | – | – | – | – | –
14 | CCOC(=O)c1cc(-c2oc3ccc(Br)cc3c2C)no1 | 43.6 | 21.1 | 41.3 | 40.6 | – | – | – | – | – | – | – | – | – | –
15 | C[C@@H](NC(=O)c1cc(-c2ccc(Cl)cc2)no1)C(=O)O | 47.2 | 23.6 | 51.7 | 43.7 | – | 94.6 | – | – | – | – | – | – | – | –
16 | Cc1ccccc1-c1cc(C(=O)N[C@H](C)C(=O)O)on1 | 50.2 | 43.4 | 40.9 | 44.6 | 86.9 | – | – | – | – | – | – | – | – | –
17 | O=C(O)c1cc(-c2ccc(Cl)cc2)no1 | 43.9 | 20 | 58.2 | 39.7 | – | 71.8 | – | – | – | – | – | – | – | –
18 | COC(=O)[C@@H](C)NC(=O)/C(O)=C/C(=O)c1ccccc1C | 51.9 | 59.6 | 67.1 | 57 | 113 | 32.6 | 1000 (≈ 3430 µM) | 1000 (≈ 3430 µM) | 125 (≈ 429 µM) | 500 (≈ 1720 µM) | 1000 (≈ 3430 µM) | 1000 (≈ 3430 µM) | 51.9 | Ki [9]: 60.4 µM
19 | Cc1c(C(=O)/C=C(\O)C(=O)O)oc2ccc(Br)cc12 | 88.2 | 91.9 | 93.5 | 93.4 | 32.7 | 26.3 | 125 (≈ 384 µM) | 500 (≈ 1540 µM) | 62.5 (≈ 192 µM) | 62.5 (≈ 192 µM) | 1000 (≈ 3080 µM) | 1000 (≈ 3080 µM) | 27.5 | Ki [9]: 17.7 µM
20 | COC(=O)[C@@H](C)NC(=O)c1cc(-c2ccc(Cl)cc2)no1 | 43.1 | 15.4 | 53.2 | 43.8 | – | 134 | – | – | – | – | – | – | – | –
